According to ChEMBL document CHEMBL1124793, “Comparative reactivity of 1-carba-1-dethiacephalosporins with cephalosporins” (J Med Chem, 1990):
Converted amounts (≈) assume the structure as drawn.

tested on: Escherichia coli; experiment: In vitro inhibitory activity against Escherichia coli EC14; type: functional
Outline: (§1)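 Agar dilution: compounds were diluted in 0.1 M phosphate buffer, pH 7.0, and mixed at 50 °C into Mueller–Hinton agar with 1% Bacto-Supplement C. Fresh overnight cultures were diluted to about 1 × 10^4 cells/μL and spotted at 1 μL. Plates were incubated overnight at 35 °C in ambient air. MIC (μg/mL) was the lowest concentration preventing visible growth.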

Structure (SMILES) | MIC
O=C(COc1ccccc1)N[C@@H]1C(=O)N2C(C(=O)O)=C(Cl)CC[C@H]12 | 8 µg/mL (≈ 22.8 µM)
CS(=O)(=O)OC1=C(C(=O)O)N2C(=O)[C@@H](NC(=O)COc3ccccc3)[C@H]2CC1 | 32 µg/mL (≈ 78 µM)
N[C@@H](C(=O)N[C@@H]1C(=O)N2C(C(=O)O)=C(Cl)CS[C@H]12)c1ccccc1 [CEFACLOR ANHYDROUS] | 0.25 µg/mL (≈ 0.68 µM)

Results, then the compound that gave them:

MIC | Structure (SMILES)
128 µg/mL (≈ 338 µM) | COCC1=C(C(=O)O)N2C(=O)[C@@H](NC(=O)COc3ccccc3)[C@H]2SC1
128 µg/mL (≈ 367 µM) | CC1=C(C(=O)O)N2C(=O)[C@@H](NC(=O)COc3ccccc3)[C@H]2SC1
32 µg/mL (≈ 88.8 µM) | COCC1=C(C(=O)O)N2C(=O)[C@@H](NC(=O)COc3ccccc3)[C@H]2CC1

tested on: not listed separately; experiment: Pseudo-first-order rate constant at pH 10, micro=0.5, 35 degrees Centigrade; type: ADME
Outline: (§2)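 Parent β-lactam loss followed by HPLC, starting at 3.9 × 10^-4–1 × 10^-3 M, at 35 °C and μ = 0.5. pH was held at 10 by a pH-stat adding NaOH. Pseudo-first-order rate constants were derived, with half-lives from these rates. Some runs were done at pH 11, and the constant was taken as 1/10 of the observed value, assuming proportionality to [OH].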

K | Structure (SMILES)
0.0438 h⁻¹ | O=C(COc1ccccc1)N[C@@H]1C(=O)N2C(C(=O)O)=C(Cl)CC[C@H]12
0.0149 h⁻¹ | COCC1=C(C(=O)O)N2C(=O)[C@@H](NC(=O)COc3ccccc3)[C@H]2CC1

tested on: Enterobacter cloacae; experiment: In vitro inhibitory activity against Enterobacter cloacae EB5; type: functional; outline: as §1

Structure (SMILES) | MIC
O=C(COc1ccccc1)N[C@@H]1C(=O)N2C(C(=O)O)=C(Cl)CC[C@H]12 | 128 µg/mL (≈ 365 µM)
CS(=O)(=O)OC1=C(C(=O)O)N2C(=O)[C@@H](NC(=O)COc3ccccc3)[C@H]2CC1 | 128 µg/mL (≈ 312 µM)
N[C@@H](C(=O)N[C@@H]1C(=O)N2C(C(=O)O)=C(Cl)CS[C@H]12)c1ccccc1 [CEFACLOR ANHYDROUS] | 32 µg/mL (≈ 87 µM)

More lines, now with the values ahead:

MIC | Structure (SMILES)
128 µg/mL (≈ 338 µM) | COCC1=C(C(=O)O)N2C(=O)[C@@H](NC(=O)COc3ccccc3)[C@H]2SC1
128 µg/mL (≈ 367 µM) | CC1=C(C(=O)O)N2C(=O)[C@@H](NC(=O)COc3ccccc3)[C@H]2SC1
128 µg/mL (≈ 299 µM) | CS(=O)(=O)OC1=C(C(=O)O)N2C(=O)[C@@H](NC(=O)COc3ccccc3)[C@H]2SC1
128 µg/mL (≈ 355 µM) | COCC1=C(C(=O)O)N2C(=O)[C@@H](NC(=O)COc3ccccc3)[C@H]2CC1

tested on: not listed separately; experiment: Pseudo-first-order rate constant at pH 10 and 35 degrees Centigrade; type: ADME; outline: as §2

Structure (SMILES) | K
O=C(Cc1cccs1)N[C@@H]1C(=O)N2C(C(=O)O)=C(C(=O)O)CS[C@H]12 | 0.34 h⁻¹
O=C(Cc1cccs1)N[C@@H]1C(=O)N2C(C(=O)O)=C(C(=O)O)CC[C@H]12 | 0.0105 h⁻¹
CS(=O)(=O)OC1=C(C(=O)O)N2C(=O)[C@@H](NC(=O)COc3ccccc3)[C@H]2CC1 | 0.089 h⁻¹
N[C@@H](C(=O)N[C@@H]1C(=O)N2C(C(=O)O)=C(Cl)CS[C@H]12)c1ccccc1 [CEFACLOR ANHYDROUS] | 0.944 h⁻¹

Second part, the compound after the results:

K | Structure (SMILES)
0.368 h⁻¹ | COCC1=C(C(=O)O)N2C(=O)[C@@H](NC(=O)COc3ccccc3)[C@H]2SC1
0.0793 h⁻¹ | CC1=C(C(=O)O)N2C(=O)[C@@H](NC(=O)COc3ccccc3)[C@H]2SC1
1.91 h⁻¹ | CS(=O)(=O)OC1=C(C(=O)O)N2C(=O)[C@@H](NC(=O)COc3ccccc3)[C@H]2SC1

tested on: not listed separately; experiment: Half-life is evaluated; type: ADME; outline: as §2

Structure (SMILES) | half-life
O=C(Cc1cccs1)N[C@@H]1C(=O)N2C(C(=O)O)=C(C(=O)O)CS[C@H]12 | 2.04 h
O=C(Cc1cccs1)N[C@@H]1C(=O)N2C(C(=O)O)=C(C(=O)O)CC[C@H]12 | 66 h
O=C(COc1ccccc1)N[C@@H]1C(=O)N2C(C(=O)O)=C(Cl)CC[C@H]12 | 15.8 h
CS(=O)(=O)OC1=C(C(=O)O)N2C(=O)[C@@H](NC(=O)COc3ccccc3)[C@H]2CC1 | 7.79 h
N[C@@H](C(=O)N[C@@H]1C(=O)N2C(C(=O)O)=C(Cl)CS[C@H]12)c1ccccc1 [CEFACLOR ANHYDROUS] | 0.734 h

Second part, the compound after the results:

half-life | Structure (SMILES)
1.88 h | COCC1=C(C(=O)O)N2C(=O)[C@@H](NC(=O)COc3ccccc3)[C@H]2SC1
8.74 h | CC1=C(C(=O)O)N2C(=O)[C@@H](NC(=O)COc3ccccc3)[C@H]2SC1
0.363 h | CS(=O)(=O)OC1=C(C(=O)O)N2C(=O)[C@@H](NC(=O)COc3ccccc3)[C@H]2SC1
46.5 h | COCC1=C(C(=O)O)N2C(=O)[C@@H](NC(=O)COc3ccccc3)[C@H]2CC1

tested on: Escherichia coli; experiment: Inhibitory activity against Escherichia coli EC14; type: functional; outline: as §1

MIC | Structure (SMILES)
64 µg/mL (≈ 149 µM) | CS(=O)(=O)OC1=C(C(=O)O)N2C(=O)[C@@H](NC(=O)COc3ccccc3)[C@H]2SC1

tested on: Haemophilus influenzae; experiment: In vitro inhibitory activity against Haemophilus influenza C.L; type: functional; outline: as §1

Structure (SMILES) | MIC
O=C(COc1ccccc1)N[C@@H]1C(=O)N2C(C(=O)O)=C(Cl)CC[C@H]12 | 4 µg/mL (≈ 11.4 µM)
CS(=O)(=O)OC1=C(C(=O)O)N2C(=O)[C@@H](NC(=O)COc3ccccc3)[C@H]2CC1 | 8 µg/mL (≈ 19.5 µM)
N[C@@H](C(=O)N[C@@H]1C(=O)N2C(C(=O)O)=C(Cl)CS[C@H]12)c1ccccc1 [CEFACLOR ANHYDROUS] | 1 µg/mL (≈ 2.72 µM)

More lines, now with the values ahead:

MIC | Structure (SMILES)
2 µg/mL (≈ 5.29 µM) | COCC1=C(C(=O)O)N2C(=O)[C@@H](NC(=O)COc3ccccc3)[C@H]2SC1
16 µg/mL (≈ 45.9 µM) | CC1=C(C(=O)O)N2C(=O)[C@@H](NC(=O)COc3ccccc3)[C@H]2SC1
4 µg/mL (≈ 9.34 µM) | CS(=O)(=O)OC1=C(C(=O)O)N2C(=O)[C@@H](NC(=O)COc3ccccc3)[C@H]2SC1
8 µg/mL (≈ 22.2 µM) | COCC1=C(C(=O)O)N2C(=O)[C@@H](NC(=O)COc3ccccc3)[C@H]2CC1

tested on: Providencia rettgeri; experiment: In vitro inhibitory activity against Proteus rettgeri C24; type: functional; outline: as §1

Structure (SMILES) | MIC
O=C(COc1ccccc1)N[C@@H]1C(=O)N2C(C(=O)O)=C(Cl)CC[C@H]12 | 128 µg/mL (≈ 365 µM)
CS(=O)(=O)OC1=C(C(=O)O)N2C(=O)[C@@H](NC(=O)COc3ccccc3)[C@H]2CC1 | 128 µg/mL (≈ 312 µM)
N[C@@H](C(=O)N[C@@H]1C(=O)N2C(C(=O)O)=C(Cl)CS[C@H]12)c1ccccc1 [CEFACLOR ANHYDROUS] | 128 µg/mL (≈ 348 µM)

Continued, values first:

MIC | Structure (SMILES)
128 µg/mL (≈ 338 µM) | COCC1=C(C(=O)O)N2C(=O)[C@@H](NC(=O)COc3ccccc3)[C@H]2SC1
128 µg/mL (≈ 367 µM) | CC1=C(C(=O)O)N2C(=O)[C@@H](NC(=O)COc3ccccc3)[C@H]2SC1
128 µg/mL (≈ 299 µM) | CS(=O)(=O)OC1=C(C(=O)O)N2C(=O)[C@@H](NC(=O)COc3ccccc3)[C@H]2SC1
128 µg/mL (≈ 355 µM) | COCC1=C(C(=O)O)N2C(=O)[C@@H](NC(=O)COc3ccccc3)[C@H]2CC1

tested on: Klebsiella pneumoniae; experiment: In vitro inhibitory activity against Klebsiella X26; type: functional; outline: as §1

Structure (SMILES) | MIC
O=C(COc1ccccc1)N[C@@H]1C(=O)N2C(C(=O)O)=C(Cl)CC[C@H]12 | 8 µg/mL (≈ 22.8 µM)
CS(=O)(=O)OC1=C(C(=O)O)N2C(=O)[C@@H](NC(=O)COc3ccccc3)[C@H]2CC1 | 8 µg/mL (≈ 19.5 µM)
N[C@@H](C(=O)N[C@@H]1C(=O)N2C(C(=O)O)=C(Cl)CS[C@H]12)c1ccccc1 [CEFACLOR ANHYDROUS] | 0.25 µg/mL (≈ 0.68 µM)

The next lines start with the values.

MIC | Structure (SMILES)
32 µg/mL (≈ 84.6 µM) | COCC1=C(C(=O)O)N2C(=O)[C@@H](NC(=O)COc3ccccc3)[C@H]2SC1
64 µg/mL (≈ 184 µM) | CC1=C(C(=O)O)N2C(=O)[C@@H](NC(=O)COc3ccccc3)[C@H]2SC1
8 µg/mL (≈ 18.7 µM) | CS(=O)(=O)OC1=C(C(=O)O)N2C(=O)[C@@H](NC(=O)COc3ccccc3)[C@H]2SC1
8 µg/mL (≈ 22.2 µM) | COCC1=C(C(=O)O)N2C(=O)[C@@H](NC(=O)COc3ccccc3)[C@H]2CC1

tested on: Pseudomonas aeruginosa; experiment: In vitro inhibitory activity against Pseudomonas aeruginosa X258; type: functional; outline: as §1

Structure (SMILES) | MIC
O=C(COc1ccccc1)N[C@@H]1C(=O)N2C(C(=O)O)=C(Cl)CC[C@H]12 | 128 µg/mL (≈ 365 µM)
CS(=O)(=O)OC1=C(C(=O)O)N2C(=O)[C@@H](NC(=O)COc3ccccc3)[C@H]2CC1 | 128 µg/mL (≈ 312 µM)
N[C@@H](C(=O)N[C@@H]1C(=O)N2C(C(=O)O)=C(Cl)CS[C@H]12)c1ccccc1 [CEFACLOR ANHYDROUS] | 128 µg/mL (≈ 348 µM)

More lines, now with the values ahead:

MIC | Structure (SMILES)
128 µg/mL (≈ 338 µM) | COCC1=C(C(=O)O)N2C(=O)[C@@H](NC(=O)COc3ccccc3)[C@H]2SC1
128 µg/mL (≈ 367 µM) | CC1=C(C(=O)O)N2C(=O)[C@@H](NC(=O)COc3ccccc3)[C@H]2SC1
128 µg/mL (≈ 299 µM) | CS(=O)(=O)OC1=C(C(=O)O)N2C(=O)[C@@H](NC(=O)COc3ccccc3)[C@H]2SC1
128 µg/mL (≈ 355 µM) | COCC1=C(C(=O)O)N2C(=O)[C@@H](NC(=O)COc3ccccc3)[C@H]2CC1

tested on: Staphylococcus aureus; experiment: In vitro inhibitory activity against Staphylococcus aureus X1.1; type: functional; outline: as §1

Structure (SMILES) | MIC
O=C(COc1ccccc1)N[C@@H]1C(=O)N2C(C(=O)O)=C(Cl)CC[C@H]12 | 1 µg/mL (≈ 2.85 µM)
CS(=O)(=O)OC1=C(C(=O)O)N2C(=O)[C@@H](NC(=O)COc3ccccc3)[C@H]2CC1 | 0.5 µg/mL (≈ 1.22 µM)
N[C@@H](C(=O)N[C@@H]1C(=O)N2C(C(=O)O)=C(Cl)CS[C@H]12)c1ccccc1 [CEFACLOR ANHYDROUS] | 1 µg/mL (≈ 2.72 µM)

Continued, values first:

MIC | Structure (SMILES)
0.25 µg/mL (≈ 0.661 µM) | COCC1=C(C(=O)O)N2C(=O)[C@@H](NC(=O)COc3ccccc3)[C@H]2SC1
4 µg/mL (≈ 11.5 µM) | CC1=C(C(=O)O)N2C(=O)[C@@H](NC(=O)COc3ccccc3)[C@H]2SC1
0.125 µg/mL (≈ 0.292 µM) | CS(=O)(=O)OC1=C(C(=O)O)N2C(=O)[C@@H](NC(=O)COc3ccccc3)[C@H]2SC1
0.5 µg/mL (≈ 1.39 µM) | COCC1=C(C(=O)O)N2C(=O)[C@@H](NC(=O)COc3ccccc3)[C@H]2CC1

tested on: Streptococcus pyogenes; experiment: In vitro inhibitory activity against Streptococcus pyogenes Park; type: functional; outline: as §1

Structure (SMILES) | MIC
O=C(COc1ccccc1)N[C@@H]1C(=O)N2C(C(=O)O)=C(Cl)CC[C@H]12 | 0.25 µg/mL (≈ 0.713 µM)
CS(=O)(=O)OC1=C(C(=O)O)N2C(=O)[C@@H](NC(=O)COc3ccccc3)[C@H]2CC1 | 0.5 µg/mL (≈ 1.22 µM)
N[C@@H](C(=O)N[C@@H]1C(=O)N2C(C(=O)O)=C(Cl)CS[C@H]12)c1ccccc1 [CEFACLOR ANHYDROUS] | 0.5 µg/mL (≈ 1.36 µM)

Now from value to compound:

MIC | Structure (SMILES)
0.12 µg/mL (≈ 0.317 µM) | COCC1=C(C(=O)O)N2C(=O)[C@@H](NC(=O)COc3ccccc3)[C@H]2SC1
1 µg/mL (≈ 2.87 µM) | CC1=C(C(=O)O)N2C(=O)[C@@H](NC(=O)COc3ccccc3)[C@H]2SC1
0.015 µg/mL (≈ 0.035 µM) | CS(=O)(=O)OC1=C(C(=O)O)N2C(=O)[C@@H](NC(=O)COc3ccccc3)[C@H]2SC1
0.25 µg/mL (≈ 0.694 µM) | COCC1=C(C(=O)O)N2C(=O)[C@@H](NC(=O)COc3ccccc3)[C@H]2CC1
